Sampled rows, rich in hits. Any-hit rate of the full collection: about 2.2%.
PHOSPHO1 inh: PHOSPHO1 (human) inhibition; recombinant PHOSPHO1, absorbance phosphatase assay; inhibition, % at 13.3 µM; hit rate 1.1% among 290,000; AID 1565; in the data active = inhibition above about 60%
Target sequence (Q8TCT1 whole entry, looked up): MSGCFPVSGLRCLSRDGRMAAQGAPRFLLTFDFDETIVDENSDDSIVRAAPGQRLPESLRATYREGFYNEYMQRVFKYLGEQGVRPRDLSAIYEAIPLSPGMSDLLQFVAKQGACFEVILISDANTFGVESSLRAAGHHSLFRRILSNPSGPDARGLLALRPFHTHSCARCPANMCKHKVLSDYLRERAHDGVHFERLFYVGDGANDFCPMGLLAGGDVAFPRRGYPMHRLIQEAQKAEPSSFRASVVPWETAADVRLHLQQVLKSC
VIM-2 inhibitor: blocks Pseudomonas aeruginosa VIM-2 metallo-beta-lactamase; purified VIM-2, nitrocefin hydrolysis, epi-absorbance fluorescence; inhibition, % at 5.6 µM; hit rate 0.89% among 290,000; AID 1527;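 active = inhibition above the mean of all tested compounds plus 3 SD, cutoff set per screening run, cut at about 7.5% in these data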;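 note: red hydrolysis product quenches plate fluorescence so inhibitors raise well fluorescence; 0% = enzyme with DMSO and 100% = DMSO without enzyme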
CR mimetic SO: lowers age-related superoxide in aged yeast cells; S. cerevisiae aged cells, superoxide DHE fluorescence; hits give low values; superoxide response (% of plate mean), % at 10 µM; hit rate 0.18% among 330,000;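 active = superoxide response under a set limit, about three screen SD below normal, cut at about 65% in these data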;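 note: yeast aged for seven days with compound at 30 °C before DHE staining; 100% = average MFI of all compound-treated wells on the plate with controls excluded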
PvdQ inh: P. aeruginosa PvdQ acylase inhibition. hit rate 0.063% among 340,000. inhibition, % at 10 µM. purified PvdQ acylase, fluorescence plate reader; in the data active = inhibition above about 30%, passing the limit was not always enough;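 note: 0% = vehicle neutral wells and 100% = reference inhibitor wells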
IMP-1 inh: inhibitors of Pseudomonas aeruginosa IMP-1 metallo-beta-lactamase; inhibition, % at 5.6 µM; hit rate 0.45% among 290,000; purified IMP-1, nitrocefin hydrolysis, epi-absorbance fluorescence;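 active = inhibition above the mean plus 3 SD of all compounds in the same screening run, cut at about 4.5% in these data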;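 note: 0% = IMP-1 with DMSO and 100% = DMSO wells lacking enzyme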
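System: purified IMP-1 / Input: IMP-1 dispensed at 0.2 nM / Medium: 50 mM HEPES pH 7.1, 50 µM ZnSO4, 0.05% Brij 35 / Timing: 15 min enzyme–compound preincubation, then 25 min nitrocefin reaction, 25 °C / Technique: plate fluorescence quenching by hydrolysis product, ex 480/em 530 nm / Repeats: singlicate testing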
* hit, by the source's call.

What do the screens show for `N#C/C(=N\Nc1ccccc1Cl)C(=O)c1ccccc1`?
PHOSPHO1 inh: 15.4; VIM-2 inhibitor: -4.1; CR mimetic SO: 104.9; PvdQ inh: 5.5; IMP-1 inh: -3.1

How did CC(C)(C)CC(=O)Nc1ccc(Nc2ccccc2)cc1 do in these assays?
PHOSPHO1 inh: 24.0; VIM-2 inhibitor: -5.9; CR mimetic SO: 103.8; PvdQ inh: 3.1; IMP-1 inh: -3.0

What do the screens show for `CCOC(=O)c1c(C)oc2c1cc(NS(=O)(=O)c1ccc(C(=O)O)cc1)c1ccccc12`?
PHOSPHO1 inh: 6.3; VIM-2 inhibitor: 0.3; CR mimetic SO: 115.3; PvdQ inh: -14.0; IMP-1 inh: 9.7*

Results for COc1ccc(-c2nc(=S)[nH][nH]2)cc1 ?
PHOSPHO1 inh: 96.2*; VIM-2 inhibitor: -0.6; CR mimetic SO: 109.2; PvdQ inh: -12.6; IMP-1 inh: 0.5

Results for CC(=O)Nc1ccc(C(=S)NCc2ccco2)cc1 ?
PHOSPHO1 inh: 94.5*; VIM-2 inhibitor: -2.1; CR mimetic SO: 102.2; PvdQ inh: -16.4; IMP-1 inh: -0.5

How did COc1ccc(Nc2nc(-c3ccncc3)nc3ccccc23)cc1 do in these assays?
PHOSPHO1 inh: 27.0; VIM-2 inhibitor: 11.0*; CR mimetic SO: 101.7; PvdQ inh: -10.8; IMP-1 inh: -1.7

How did Oc1ccccc1C=NCCN1CCN(CCN=Cc2ccccc2O)C1c1ccccc1O (stereo not drawn) do in these assays?
PvdQ inh: -11.2

Results for Cc1c(N2C(=O)c3ccc4c5c(ccc(c35)C2=O)CC4)c(=O)n(-c2ccccc2)n1C ?
PHOSPHO1 inh: 77.9*; VIM-2 inhibitor: 3.2; CR mimetic SO: 91.2; PvdQ inh: -7.2; IMP-1 inh: -3.2

How did Cc1ccsc1CN(C)C(=O)CN1C(=O)NC2(CCCc3ccccc32)C1=O (stereo not drawn) do in these assays?
CR mimetic SO: 118.2; PvdQ inh: -4.2

What do the screens show for `CCN1CCCC1CNc1ncnc2c1[nH]c1ccc(Cl)cc12` (stereo not drawn)?
PHOSPHO1 inh: 31.3; VIM-2 inhibitor: 12.2*; CR mimetic SO: 99.9; PvdQ inh: -7.2; IMP-1 inh: 2.4

Results for CSCC[C@H](NC(=O)C1CCCC1)c1nc2ccccc2[nH]1 ?
PHOSPHO1 inh: 48.0; VIM-2 inhibitor: -1.7; CR mimetic SO: 98.3; PvdQ inh: 14.8; IMP-1 inh: 0.2

Results for Cc1onc(-c2ccccc2Cl)c1C(=O)O/N=C(\N)c1ccc([N+](=O)[O-])o1 ?
PHOSPHO1 inh: -27.6; VIM-2 inhibitor: -3.6; CR mimetic SO: 110.9; PvdQ inh: 1.5; IMP-1 inh: -3.6

How did COc1ccc(S(=O)(=O)N2CCC(C(=O)NN3CCCCC3)CC2)cc1OC do in these assays?
CR mimetic SO: 89.5; PvdQ inh: -12.9

What do the screens show for `O=C(NCCCN1CCOCC1)c1cc2nc(-c3ccco3)cc(C(F)(F)F)n2n1`?
PHOSPHO1 inh: 36.2; VIM-2 inhibitor: 11.8*; CR mimetic SO: 93.8; PvdQ inh: 5.8; IMP-1 inh: -1.7

How did S=c1nc(-c2ccccc2)n(Cc2ccco2)c2c1CCCC2 do in these assays?
PHOSPHO1 inh: 88.7*; VIM-2 inhibitor: -1.7; IMP-1 inh: -2.6

What do the screens show for `COc1cc(C(=O)NC2CCN(CC(=O)Nc3cccc(C)c3C)CC2)cc(OC)c1OC`?
PHOSPHO1 inh: 30.5; VIM-2 inhibitor: -2.5; CR mimetic SO: 96.6; PvdQ inh: -17.0; IMP-1 inh: -4.2

What do the screens show for `NC(=O)c1sc2nc3c(c(-c4ccco4)c2c1N)CCCC3`?
PHOSPHO1 inh: 19.9; VIM-2 inhibitor: 1.0; CR mimetic SO: 103.9; PvdQ inh: -3.7; IMP-1 inh: -0.9

Results for CCCOc1ccccc1/C=C1/C(=O)ON=C1C ?
PHOSPHO1 inh: 9.8; VIM-2 inhibitor: 8.2*; CR mimetic SO: 98.4; PvdQ inh: -15.5; IMP-1 inh: 0.8

Results for O=[N+]([O-])c1ccc2c(c1)Cc1cc(F)ccc1-2 ?
PvdQ inh: 87.3*

How did CCC(CC)c1nnc(NC(=O)CN2C(=O)c3ccccc3C2=O)s1 do in these assays?
PHOSPHO1 inh: -145.8; VIM-2 inhibitor: -2.0; CR mimetic SO: 107.1; PvdQ inh: 0.9; IMP-1 inh: -3.7

Results for Cc1c(Cl)cccc1-c1ccc(CNCc2ccccn2)o1 ?
PHOSPHO1 inh: 20.1; VIM-2 inhibitor: 7.9*; CR mimetic SO: 101.5; PvdQ inh: -13.5; IMP-1 inh: -2.2

How did Cc1nc(SCc2nc3ccc(C(=O)c4ccccc4)cc3[nH]2)c2oc3ccccc3c2n1 do in these assays?
CR mimetic SO: 126.7; PvdQ inh: -1.7

High-throughput results as filed in PubChem BioAssay.
